Measured values published in the M2OR odorant receptor database.

Columns and labels:
Details in all cases: stereoisomer not certain
UniProt A2ATE5 = target: T1, UniProt A2ATE5
T1 sequence (whole entry): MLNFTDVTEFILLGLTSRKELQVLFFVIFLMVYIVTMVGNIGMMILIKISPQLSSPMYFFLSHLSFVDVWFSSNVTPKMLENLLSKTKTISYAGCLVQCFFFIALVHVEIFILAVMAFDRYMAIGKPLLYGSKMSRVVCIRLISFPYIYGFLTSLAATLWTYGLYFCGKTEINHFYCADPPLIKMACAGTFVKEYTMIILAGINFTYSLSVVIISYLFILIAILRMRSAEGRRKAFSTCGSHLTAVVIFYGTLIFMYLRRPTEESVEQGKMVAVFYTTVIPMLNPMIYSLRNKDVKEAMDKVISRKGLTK
Summary of the method: (§1)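 Whether a receptor–molecule pair is responsive (active) rests on the original authors' judgment that its measured signal was statistically different from baseline. Pairs without that judgment are non-responsive (inactive). Sources used varied assay methods, commonly transient luciferase assays in mammalian cell lines.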

UniProt A2AVB0 = target: T2, UniProt A2AVB0
T2 sequence (whole entry): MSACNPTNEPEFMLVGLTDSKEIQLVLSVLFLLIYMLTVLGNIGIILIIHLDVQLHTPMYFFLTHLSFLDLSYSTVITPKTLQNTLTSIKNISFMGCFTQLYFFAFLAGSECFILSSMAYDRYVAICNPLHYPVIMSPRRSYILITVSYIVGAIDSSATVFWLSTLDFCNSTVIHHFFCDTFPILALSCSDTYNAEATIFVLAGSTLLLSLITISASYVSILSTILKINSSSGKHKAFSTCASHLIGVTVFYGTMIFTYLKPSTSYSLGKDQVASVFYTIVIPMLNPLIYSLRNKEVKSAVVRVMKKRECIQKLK
Summary of the method: as §1

UniProt E9PVX1 = target: T3, UniProt E9PVX1
T3 sequence (whole entry): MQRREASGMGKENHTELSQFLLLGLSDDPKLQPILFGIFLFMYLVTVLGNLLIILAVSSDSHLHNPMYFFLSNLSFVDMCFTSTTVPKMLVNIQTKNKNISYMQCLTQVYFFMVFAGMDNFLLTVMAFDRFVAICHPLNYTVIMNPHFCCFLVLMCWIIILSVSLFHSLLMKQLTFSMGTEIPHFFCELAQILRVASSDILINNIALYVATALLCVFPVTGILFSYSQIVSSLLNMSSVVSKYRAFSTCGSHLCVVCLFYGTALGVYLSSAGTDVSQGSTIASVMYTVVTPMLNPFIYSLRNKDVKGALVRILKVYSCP
Summary of the method: as §1

UniProt E9PZ66 = target: T4, UniProt E9PZ66
T4 sequence (whole entry): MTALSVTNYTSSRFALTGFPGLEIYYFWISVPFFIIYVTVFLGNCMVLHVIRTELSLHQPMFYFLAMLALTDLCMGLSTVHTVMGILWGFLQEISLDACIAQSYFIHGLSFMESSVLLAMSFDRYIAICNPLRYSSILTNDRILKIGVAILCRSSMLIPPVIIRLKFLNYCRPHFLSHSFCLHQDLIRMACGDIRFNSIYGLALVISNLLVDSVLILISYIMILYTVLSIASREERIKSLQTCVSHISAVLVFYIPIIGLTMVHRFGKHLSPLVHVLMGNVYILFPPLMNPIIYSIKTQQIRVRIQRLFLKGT
Summary of the method: as §1

UniProt E9Q4X7 = target: T5, UniProt E9Q4X7
T5 sequence (whole entry): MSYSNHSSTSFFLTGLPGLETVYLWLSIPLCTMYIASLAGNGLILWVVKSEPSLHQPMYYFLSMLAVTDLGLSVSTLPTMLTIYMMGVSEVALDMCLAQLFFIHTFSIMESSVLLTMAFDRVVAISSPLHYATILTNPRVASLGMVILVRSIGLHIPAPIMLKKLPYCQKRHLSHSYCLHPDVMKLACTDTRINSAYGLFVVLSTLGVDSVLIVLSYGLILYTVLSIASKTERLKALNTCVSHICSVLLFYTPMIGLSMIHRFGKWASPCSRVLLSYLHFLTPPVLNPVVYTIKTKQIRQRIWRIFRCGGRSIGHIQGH
Summary of the method: as §1

UniProt E9Q546 = target: T6, UniProt E9Q546
T6 sequence (whole entry): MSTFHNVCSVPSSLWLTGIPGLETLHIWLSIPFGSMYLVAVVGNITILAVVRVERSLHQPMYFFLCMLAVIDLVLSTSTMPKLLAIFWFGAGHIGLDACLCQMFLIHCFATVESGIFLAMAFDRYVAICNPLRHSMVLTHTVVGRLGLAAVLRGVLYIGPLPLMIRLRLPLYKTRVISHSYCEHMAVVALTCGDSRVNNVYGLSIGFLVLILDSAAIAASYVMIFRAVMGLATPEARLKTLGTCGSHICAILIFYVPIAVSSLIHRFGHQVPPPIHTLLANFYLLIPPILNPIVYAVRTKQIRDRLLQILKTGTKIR
Summary of the method: as §1

UniProt E9Q6Z7 = target: T7, UniProt E9Q6Z7
T7 sequence (whole entry): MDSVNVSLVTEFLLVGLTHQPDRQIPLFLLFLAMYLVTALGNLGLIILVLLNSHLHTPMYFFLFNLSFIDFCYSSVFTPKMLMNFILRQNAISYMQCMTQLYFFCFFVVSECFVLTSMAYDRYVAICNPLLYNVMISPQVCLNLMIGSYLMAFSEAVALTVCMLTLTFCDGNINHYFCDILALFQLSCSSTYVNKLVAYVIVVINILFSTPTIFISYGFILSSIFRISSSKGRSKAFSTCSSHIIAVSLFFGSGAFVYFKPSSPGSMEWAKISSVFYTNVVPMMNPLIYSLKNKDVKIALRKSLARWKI
Summary of the method: as §1

Measured: odorant receptor agonist call;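 also: active if original authors judged signal statistically different from baseline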

CCCCCCCCCCOC(C)=O
inactive: all assays above

C=CC(=C)CCC=C(C)C
inactive: all assays above

C1CCOCC1
inactive: all assays above

O=C(OCc1ccccc1)c1ccccc1O
inactive: all assays above

CC=Cc1ccc(OC)cc1
inactive: all assays above

C=C(C)C1CCC2(C)OC2C1 (centres undefined)
inactive: all assays above

C=C(CC)CCCC(C)(C)O
inactive: all assays above

CCCCCOC(=O)CC
inactive: all assays above

CC(C)=CCCC(C)=CCOC(=O)C(C)C
inactive: all assays above

c1ccc2ncccc2c1
inactive: all assays above

CC(=O)C1(C)CC2=C(CCCC2(C)C)CC1C (centres undefined)
inactive: all assays above

OCC=Cc1ccccc1
inactive: all assays above

CC(C)CCN
inactive: all assays above

CCC=CCCC=CC=O
inactive: all assays above

CCCO
inactive: all assays above

O=C([O-])CCCCCCC(=O)[O-].[H+].[H+]
inactive: all assays above

CCC=CCCCCC=O
inactive: all assays above
